Experimental data from PMC5131535 (ACS chemical neuroscience, 2016).
“And” between values parts separate entries of the source, which are not always exact repeats. Identical values can stand only once. Like-named read-outs stand apart in the source and are kept apart here.

Columns and labels:
[1] = Protein binding in plasma; conditions: rat
Kir2.3 = target: T1, Kir2.3 (Homo sapiens, UniProt P48050); assay: Tl+ flux selectivity assay, Kir2.3; assay type: cell-based; conditions: Thallium flux, Kir7.1 over Kir2.3
T1 sequence (P48050 1-445): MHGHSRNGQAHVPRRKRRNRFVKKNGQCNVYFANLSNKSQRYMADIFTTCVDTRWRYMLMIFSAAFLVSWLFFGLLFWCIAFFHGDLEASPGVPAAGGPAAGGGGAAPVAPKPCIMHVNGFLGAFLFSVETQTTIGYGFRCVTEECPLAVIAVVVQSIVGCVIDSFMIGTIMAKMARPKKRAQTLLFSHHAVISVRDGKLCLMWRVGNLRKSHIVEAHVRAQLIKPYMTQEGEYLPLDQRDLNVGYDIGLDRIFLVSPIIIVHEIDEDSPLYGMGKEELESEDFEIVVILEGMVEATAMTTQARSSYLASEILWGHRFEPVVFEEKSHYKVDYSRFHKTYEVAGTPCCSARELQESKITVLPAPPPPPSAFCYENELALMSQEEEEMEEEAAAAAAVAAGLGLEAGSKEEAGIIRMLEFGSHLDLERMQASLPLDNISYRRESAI

Kir6.2/SUR1 = Kir6.2/SUR1 (Homo sapiens, UniProt Q14654); assay: Tl+ flux selectivity assay, Kir6.2/SUR1; assay type: cell-based; conditions: Thallium flux, Kir7.1 over Kir6.2/SUR1
How it was run: (§1)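 Tetracycline-inducible stable T-REx-HEK-293 lines, induced overnight with 1 µg/ml tetracycline in DMEM/10% dialyzed FBS. Cells loaded 1 hr with 1.2 µM Thallos-AM in HBSS/20 mM HEPES pH 7.3 with 0.01% Pluronic F-127. Baseline fluorescence (ex 470, em 540 nm) read at 1 Hz before adding stimulus buffer with 1.8 mM Tl₂SO₄. Traces normalized to first point and vehicle-subtracted; slope taken 5–20 s post-Tl⁺; IC50 by nonlinear regression of CRCs.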

Kir2.1 [2] = target: T2, Kir2.1 (Homo sapiens, UniProt P63252); assay: Tl+ flux selectivity assay, Kir2.1; assay type: cell-based; conditions: Thallium flux, Kir7.1 over Kir2.1
T2 sequence (P63252 1-427): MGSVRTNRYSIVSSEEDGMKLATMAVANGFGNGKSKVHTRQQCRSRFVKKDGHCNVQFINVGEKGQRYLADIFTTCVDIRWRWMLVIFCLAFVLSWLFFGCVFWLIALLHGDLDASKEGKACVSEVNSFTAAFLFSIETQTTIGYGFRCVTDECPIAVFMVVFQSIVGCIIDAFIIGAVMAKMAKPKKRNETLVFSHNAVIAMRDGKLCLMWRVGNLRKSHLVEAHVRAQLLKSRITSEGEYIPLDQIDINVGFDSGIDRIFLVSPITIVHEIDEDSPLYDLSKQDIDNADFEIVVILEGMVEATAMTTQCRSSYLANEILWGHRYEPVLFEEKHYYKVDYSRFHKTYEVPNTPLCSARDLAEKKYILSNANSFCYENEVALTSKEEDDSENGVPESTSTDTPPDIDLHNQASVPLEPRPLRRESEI
How it was run: as §1

[3] = Protein binding in plasma; conditions: human
Kir7.1 [4] = target: T3, Kir7.1 (Homo sapiens, UniProt O60928, M125R); assay: Whole-cell patch clamp electrophysiology, Kir7.1; assay type: cell-based; conditions: Kir7.1 IC50 (Patch clamp), -120 mV
T3 sequence (O60928 1-360 M125R): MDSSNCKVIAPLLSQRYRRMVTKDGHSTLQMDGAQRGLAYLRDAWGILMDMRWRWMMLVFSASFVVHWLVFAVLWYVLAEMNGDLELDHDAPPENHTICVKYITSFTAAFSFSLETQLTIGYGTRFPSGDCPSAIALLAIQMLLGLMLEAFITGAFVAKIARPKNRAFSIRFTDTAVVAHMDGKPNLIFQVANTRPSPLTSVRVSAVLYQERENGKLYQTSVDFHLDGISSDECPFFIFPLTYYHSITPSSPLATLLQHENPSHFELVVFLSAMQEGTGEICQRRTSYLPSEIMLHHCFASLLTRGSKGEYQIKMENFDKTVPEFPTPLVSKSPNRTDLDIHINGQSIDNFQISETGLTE
How it was run: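 Human Kir7.1 (WT or mutant) was transiently co-transfected with EGFP into HEK-293T cells, which were replated next day on poly-L-lysine coverslips. Whole-cell clamp used bath 5 mM KCl, pH 7.4, and pipette 135 mM KCl, pH 7.3. Cells were held at −75 mV, stepped 500 ms to −120 mV, then ramped to 120 mV, every 5 s. Increasing test-compound doses were superfused, then BaCl₂ block; current read at −120 mV; variable-slope Hill fit, mean of n = 5.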

[5] = Protein binding in plasma; conditions: mouse
Kir2.2 = target: T4, Kir2.2 (Homo sapiens, UniProt Q14500); assay: Tl+ flux selectivity assay, Kir2.2; assay type: cell-based; conditions: Thallium flux, Kir7.1 over Kir2.2
T4 sequence (Q14500 1-433): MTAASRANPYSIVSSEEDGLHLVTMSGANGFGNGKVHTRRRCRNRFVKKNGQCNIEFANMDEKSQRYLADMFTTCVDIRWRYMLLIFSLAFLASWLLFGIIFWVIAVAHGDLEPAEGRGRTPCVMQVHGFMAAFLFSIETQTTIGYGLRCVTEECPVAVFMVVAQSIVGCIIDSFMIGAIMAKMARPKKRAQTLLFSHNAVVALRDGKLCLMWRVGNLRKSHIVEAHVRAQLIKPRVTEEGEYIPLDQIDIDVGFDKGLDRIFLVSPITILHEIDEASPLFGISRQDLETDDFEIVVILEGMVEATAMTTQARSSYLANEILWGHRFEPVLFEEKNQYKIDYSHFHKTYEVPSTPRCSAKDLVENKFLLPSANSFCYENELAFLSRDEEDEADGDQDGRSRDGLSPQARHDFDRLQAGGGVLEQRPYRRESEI

Kir7.1-M125R = target: T5, Kir7.1-M125R (Homo sapiens, UniProt O60928, M125R); assay: Tl+ flux assay in T-REx-HEK293 cells expressing Kir7.1-M125R; assay type: cell-based
T5 sequence (O60928 1-360 M125R): T3 sequence (O60928 1-360 M125R)
How it was run: as §1

Kir4.1 = target: T6, Kir4.1 (Homo sapiens, UniProt P78508); assay: Tl+ flux selectivity assay, Kir4.1; assay type: cell-based; conditions: Thallium flux, Kir7.1 over Kir4.1
T6 sequence (P78508 1-379): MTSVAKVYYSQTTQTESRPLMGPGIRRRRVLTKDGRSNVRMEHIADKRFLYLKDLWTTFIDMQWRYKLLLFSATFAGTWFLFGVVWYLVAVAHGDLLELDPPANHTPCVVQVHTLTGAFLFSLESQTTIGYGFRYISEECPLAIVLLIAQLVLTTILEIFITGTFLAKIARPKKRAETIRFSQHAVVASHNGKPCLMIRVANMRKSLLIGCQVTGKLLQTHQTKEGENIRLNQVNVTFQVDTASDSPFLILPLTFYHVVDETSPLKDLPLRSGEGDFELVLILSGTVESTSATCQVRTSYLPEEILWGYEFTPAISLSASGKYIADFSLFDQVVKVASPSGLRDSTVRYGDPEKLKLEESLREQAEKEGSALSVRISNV
How it was run: as §1

Kir1.1 = assay: Tl+ flux selectivity assay, Kir1.1; assay type: cell-based; conditions: Thallium flux, Kir7.1 over Kir1.1
How it was run: as §1

Kir2.1 [6] = target: T2, Kir2.1; conditions: read-out: Kir2.1 IC50; at pH 8.0; ref [24]; cited from earlier work
ROMK [7] = conditions: read-out: ROMK IC50 EP, cited from earlier work
Kir7.1 [8] = conditions: read-out: Kir7.1 IC50 EP, cited from earlier work
ROMK [9] = conditions: read-out: ROMK IC50 Tl+; ref [16]; cited from earlier work

Kir6.2/SUR1, sequence (Q14654 whole entry): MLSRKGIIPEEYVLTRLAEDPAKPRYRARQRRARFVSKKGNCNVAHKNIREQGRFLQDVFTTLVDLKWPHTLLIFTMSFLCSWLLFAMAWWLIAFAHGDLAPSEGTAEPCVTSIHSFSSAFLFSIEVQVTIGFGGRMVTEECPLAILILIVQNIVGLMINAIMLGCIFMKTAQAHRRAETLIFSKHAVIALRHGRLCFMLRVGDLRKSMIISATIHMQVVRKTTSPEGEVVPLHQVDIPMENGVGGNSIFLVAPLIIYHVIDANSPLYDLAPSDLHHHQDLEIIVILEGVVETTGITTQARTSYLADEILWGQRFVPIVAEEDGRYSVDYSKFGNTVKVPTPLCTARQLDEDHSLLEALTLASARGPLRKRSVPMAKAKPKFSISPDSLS
Kir6.2/SUR1, sequence (Q09428 whole entry partner): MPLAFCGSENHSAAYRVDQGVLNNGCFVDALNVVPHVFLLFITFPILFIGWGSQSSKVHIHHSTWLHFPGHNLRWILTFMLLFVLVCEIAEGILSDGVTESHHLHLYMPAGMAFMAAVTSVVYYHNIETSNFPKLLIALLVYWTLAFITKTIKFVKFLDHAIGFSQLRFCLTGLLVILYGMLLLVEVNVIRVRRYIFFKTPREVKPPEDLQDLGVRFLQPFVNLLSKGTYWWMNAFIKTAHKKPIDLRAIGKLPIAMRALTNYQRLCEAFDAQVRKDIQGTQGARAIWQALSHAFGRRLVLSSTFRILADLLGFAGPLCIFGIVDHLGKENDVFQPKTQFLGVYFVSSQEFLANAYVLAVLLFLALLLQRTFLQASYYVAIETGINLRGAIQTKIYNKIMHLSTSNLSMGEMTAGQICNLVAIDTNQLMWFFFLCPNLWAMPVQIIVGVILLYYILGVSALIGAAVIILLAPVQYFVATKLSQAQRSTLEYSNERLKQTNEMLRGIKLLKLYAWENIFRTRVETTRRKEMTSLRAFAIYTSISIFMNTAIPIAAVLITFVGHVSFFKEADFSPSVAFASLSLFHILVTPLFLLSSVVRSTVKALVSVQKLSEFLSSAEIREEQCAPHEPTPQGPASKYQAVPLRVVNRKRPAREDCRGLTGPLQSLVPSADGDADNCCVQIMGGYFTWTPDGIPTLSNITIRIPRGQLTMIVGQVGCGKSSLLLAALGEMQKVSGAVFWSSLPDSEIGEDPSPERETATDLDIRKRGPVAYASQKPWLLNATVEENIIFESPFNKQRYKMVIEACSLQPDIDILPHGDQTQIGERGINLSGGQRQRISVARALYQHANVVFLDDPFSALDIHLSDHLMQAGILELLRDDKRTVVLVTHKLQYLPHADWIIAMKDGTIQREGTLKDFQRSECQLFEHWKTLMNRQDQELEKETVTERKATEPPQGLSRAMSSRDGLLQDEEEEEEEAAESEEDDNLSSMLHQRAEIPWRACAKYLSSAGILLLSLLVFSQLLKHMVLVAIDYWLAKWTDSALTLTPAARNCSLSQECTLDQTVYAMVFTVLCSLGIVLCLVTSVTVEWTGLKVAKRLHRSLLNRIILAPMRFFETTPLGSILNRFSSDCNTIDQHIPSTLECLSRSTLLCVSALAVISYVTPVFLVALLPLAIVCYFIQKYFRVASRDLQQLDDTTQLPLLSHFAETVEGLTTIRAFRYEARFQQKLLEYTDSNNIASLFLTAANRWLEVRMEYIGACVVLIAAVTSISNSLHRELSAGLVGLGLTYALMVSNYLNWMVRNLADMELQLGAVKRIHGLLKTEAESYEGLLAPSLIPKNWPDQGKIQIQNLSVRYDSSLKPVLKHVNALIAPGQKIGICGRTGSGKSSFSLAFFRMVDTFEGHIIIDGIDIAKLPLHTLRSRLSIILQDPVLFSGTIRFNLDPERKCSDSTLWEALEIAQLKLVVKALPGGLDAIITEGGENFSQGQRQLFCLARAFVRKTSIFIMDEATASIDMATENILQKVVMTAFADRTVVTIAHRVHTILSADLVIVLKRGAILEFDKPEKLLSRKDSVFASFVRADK

SMILES: CC(C)(C)OC(=O)NC1CCN(Cc2cc(Cl)c3cccnc3c2O)CC1 [Compound 11, tert-Butyl (1-((5-chloro-8-hydroxyquinolin-7-yl)methyl)piperidin-4-yl)carbamate]
- fraction unbound [1]: 0.036
- Kir Channel Selectivity (Fold) 2.3 (Kir2.3): >18 Fold
- Kir Channel Selectivity (Fold) 6.2 (Kir6.2/SUR1): 1 Fold
- Kir Channel Selectivity (Fold) 2.1 (Kir2.1 [2]): >18 Fold
- fraction unbound [3]: 0.011
- IC50 (Kir7.1 [4]): 470 nM
- fraction unbound [5]: 0.056
- Kir Channel Selectivity (Fold) 2.2 (Kir2.2): >18 Fold
- IC50 (Kir7.1-M125R): 1700 nM
- Kir Channel Selectivity (Fold) 4.1 (Kir4.1): >18 Fold
- Kir Channel Selectivity (Fold) 1.1 (Kir1.1): >18 Fold

SMILES: COc1ccc(CNCc2cccc3ccccc23)cc1 [ML133]
- IC50 (Kir2.1 [6]): 300 nM
- IC50 (ROMK [7]; ref [24]): > 300000 nM
- IC50 (Kir7.1 [8]; ref [24]): 33000 nM

SMILES: O=[N+]([O-])c1ccc(CN2CCOCCOCCN(Cc3ccc([N+](=O)[O-])cc3)CCOCC2)cc1 [VU590]
- IC50 (ROMK [7]; ref [16]): 240 nM
- IC50 (ROMK [9]): 300 nM
- IC50 (Kir7.1 [8]; ref [16]): ~8000 nM and 8000 nM
